The source of these data is the M2OR odorant receptor database.
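Note: active if original authors judged signal statistically different from baseline.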

In the first assay the target is T1, OR51I2 (Homo sapiens) (UniProt Q9H344).
T1 sequence (whole entry): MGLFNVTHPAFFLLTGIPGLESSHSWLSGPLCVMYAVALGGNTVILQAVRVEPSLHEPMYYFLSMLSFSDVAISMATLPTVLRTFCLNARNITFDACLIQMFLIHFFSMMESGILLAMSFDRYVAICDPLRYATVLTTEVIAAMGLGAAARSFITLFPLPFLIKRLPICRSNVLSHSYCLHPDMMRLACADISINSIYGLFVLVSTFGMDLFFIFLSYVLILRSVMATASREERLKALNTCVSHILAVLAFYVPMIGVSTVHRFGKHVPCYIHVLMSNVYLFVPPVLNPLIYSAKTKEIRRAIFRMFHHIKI
Conditions: stereoisomer not certain. In outline: (§1)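 Each receptor–molecule pair is labelled responsive or non-responsive (inactive) according to whether the original authors judged the measured signal statistically different from baseline. The data were taken from the main text and supplementary material of published papers and checked for typos and inconsistencies. Assay methods differed by source, with transient luciferase assays in mammalian cell lines being common.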
Take `CCCCCC(=O)C(C)C(C)=O` (stereo not given): the “odorant receptor agonist call” value was “inactive”.

Turning to `CCCCC(S)C(C)CO` (stereo not given), the “odorant receptor agonist call” value is “inactive”.

For `CC1=C(O)C(=O)C(C)O1` (stereo not given), the “odorant receptor agonist call” value is “inactive”.

In the case of `CC1=C(O)C(=O)OC1C` (stereo not given), the “odorant receptor agonist call” value is “inactive”.

For `CCCC(S)CCOC(C)=O` (stereo not given), the “odorant receptor agonist call” value is “inactive”.

On to `CC(=O)c1c(C)c([N+](=O)[O-])c(C(C)(C)C)c([N+](=O)[O-])c1C`, for which the “odorant receptor agonist call” value was “inactive”.

For the molecule `CC(CO)CS` (stereo not given), the “odorant receptor agonist call” value is “inactive”.

Regarding `Cc1cnc(C)c(C)n1`, the “odorant receptor agonist call” value was “inactive”.

In the case of `CC1CCCCCCCCCCCCC(=O)C1` (stereo not given), the “odorant receptor agonist call” value is “inactive”.

As to `CCC1OC(=O)C(O)=C1C` (stereo not given), the “odorant receptor agonist call” value was “inactive”.

Turning to `CCCCCCC=CCCC=O`, the “odorant receptor agonist call” value is “inactive”.

In the case of `CCCCCC(S)C(C)CO` (stereo not given), the “odorant receptor agonist call” value is “inactive”.

For the molecule `CC1=NC(C)C(C)S1` (stereo not given), the “odorant receptor agonist call” value is “inactive”.

Consider `CCCCCC1CCCC(=O)O1` (stereo not given), for which the “odorant receptor agonist call” value was “inactive”.

Turning to `CCC1OC(C)=C(O)C1=O` (stereo not given), the “odorant receptor agonist call” value is “inactive”.

As to `CCC(S)C(C)CO` (stereo not given), the “odorant receptor agonist call” value was “inactive”.

The target in another assay is T2, OR51J1 (Homo sapiens) (UniProt Q9H342).
T2 sequence (whole entry): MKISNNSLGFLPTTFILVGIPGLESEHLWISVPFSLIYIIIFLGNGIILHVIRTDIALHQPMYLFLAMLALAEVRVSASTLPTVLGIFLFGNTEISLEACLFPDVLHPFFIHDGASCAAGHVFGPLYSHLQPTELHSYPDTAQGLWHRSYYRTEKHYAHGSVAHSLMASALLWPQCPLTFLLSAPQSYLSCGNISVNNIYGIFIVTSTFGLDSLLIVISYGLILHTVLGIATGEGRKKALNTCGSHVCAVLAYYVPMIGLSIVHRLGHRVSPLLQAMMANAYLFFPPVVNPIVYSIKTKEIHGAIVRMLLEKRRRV
Conditions: stereoisomer not certain. In outline: as §1
For `CCCCCC(=O)C(C)C(C)=O` (stereo not given), the “odorant receptor agonist call” value was “inactive”.

For the molecule `CCCCC(S)C(C)CO` (stereo not given), the “odorant receptor agonist call” value is “inactive”.

On to `CC1=C(O)C(=O)C(C)O1` (stereo not given), for which the “odorant receptor agonist call” value was “inactive”.

As for `CC1=C(O)C(=O)OC1C` (stereo not given), the “odorant receptor agonist call” value is “inactive”.

As to `CCCC(S)CCOC(C)=O` (stereo not given), the “odorant receptor agonist call” value is “inactive”.

In the case of `CC(=O)c1c(C)c([N+](=O)[O-])c(C(C)(C)C)c([N+](=O)[O-])c1C`, the “odorant receptor agonist call” value was “inactive”.

On to `CC(CO)CS` (stereo not given), for which the “odorant receptor agonist call” value was “inactive”.

Regarding `Cc1cnc(C)c(C)n1`, the “odorant receptor agonist call” value is “inactive”.

Consider `CC1CCCCCCCCCCCCC(=O)C1` (stereo not given), for which the “odorant receptor agonist call” value was “inactive”.

As for `CCC1OC(=O)C(O)=C1C` (stereo not given), the “odorant receptor agonist call” value was “inactive”.

`CCCCCCC=CCCC=O`: the “odorant receptor agonist call” value is “inactive”.

Consider `CCCCCC(S)C(C)CO` (stereo not given), for which the “odorant receptor agonist call” value was “inactive”.

Regarding `CC1=NC(C)C(C)S1` (stereo not given), the “odorant receptor agonist call” value was “inactive”.

Turning to `CCCCCC1CCCC(=O)O1` (stereo not given), the “odorant receptor agonist call” value is “inactive”.

Consider `CCC1OC(C)=C(O)C1=O` (stereo not given), for which the “odorant receptor agonist call” value is “inactive”.

On to `CCC(S)C(C)CO` (stereo not given), for which the “odorant receptor agonist call” value was “inactive”.

The target of another assay is T3, OR51L1 (Homo sapiens) (UniProt Q8NGJ5).
T3 sequence (whole entry): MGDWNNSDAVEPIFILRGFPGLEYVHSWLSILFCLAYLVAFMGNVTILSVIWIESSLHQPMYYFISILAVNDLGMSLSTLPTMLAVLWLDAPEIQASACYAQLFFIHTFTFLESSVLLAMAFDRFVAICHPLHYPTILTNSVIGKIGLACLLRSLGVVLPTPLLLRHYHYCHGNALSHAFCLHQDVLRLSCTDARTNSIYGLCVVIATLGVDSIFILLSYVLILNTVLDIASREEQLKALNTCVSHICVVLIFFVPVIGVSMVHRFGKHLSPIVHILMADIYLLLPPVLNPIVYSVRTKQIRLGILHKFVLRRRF
The note with it: stereoisomer not certain. Put shortly:
as §1
On to `CCCCCC(=O)C(C)C(C)=O` (stereo not given), for which the “odorant receptor agonist call” value was “inactive”.

Take `CCCCC(S)C(C)CO` (stereo not given): the “odorant receptor agonist call” value is “inactive”.

With `CC1=C(O)C(=O)C(C)O1` (stereo not given), the “odorant receptor agonist call” value was “inactive”.

For the molecule `CCCCCOC(=O)CCCCC`, the “odorant receptor agonist call” value was “inactive”.

Turning to `CCC(=O)C(=O)CC`, the “odorant receptor agonist call” value is “inactive”.

On to `CCCCCCC(=O)[O-].[H+]`, for which the “odorant receptor agonist call” value was “inactive”.

Turning to `C=CCOC(=O)CCCCCC`, the “odorant receptor agonist call” value was “inactive”.

Take `CC1=C(O)C(=O)OC1C` (stereo not given): the “odorant receptor agonist call” value is “inactive”.

`CCCC(S)CCOC(C)=O` (stereo not given): the “odorant receptor agonist call” value was “inactive”.

For the molecule `CCCCCC1=C(C)CCC1=O`, the “odorant receptor agonist call” value was “inactive”.

`CC(=O)c1c(C)c([N+](=O)[O-])c(C(C)(C)C)c([N+](=O)[O-])c1C`: the “odorant receptor agonist call” value is “inactive”.

In the case of `CC(CO)CS` (stereo not given), the “odorant receptor agonist call” value is “inactive”.

On to `COc1cc(C(=O)O)ccc1O`, for which the “odorant receptor agonist call” value is “inactive”.

For `Cc1cnc(C)c(C)n1`, the “odorant receptor agonist call” value is “inactive”.

Take `CCCCCC=O`: the “odorant receptor agonist call” value is “inactive”.

Turning to `CCCCCCCO`, the “odorant receptor agonist call” value was “inactive”.

As to `CC1CCCCCCCCCCCCC(=O)C1` (stereo not given), the “odorant receptor agonist call” value is “inactive”.

Regarding `C=C(C)C1CCC(C)C(=O)C1` (stereo not given), the “odorant receptor agonist call” value is “inactive”.

As to `CCC1OC(=O)C(O)=C1C` (stereo not given), the “odorant receptor agonist call” value is “inactive”.

Turning to `CCCCCCCCCS`, the “odorant receptor agonist call” value was “inactive”.

Take `CCCCCCC=CCCC=O`: the “odorant receptor agonist call” value is “inactive”.

On to `CCCCCC(S)C(C)CO` (stereo not given), for which the “odorant receptor agonist call” value was “inactive”.

In the case of `O=C1Cc2ccccc2O1`, the “odorant receptor agonist call” value is “inactive”.
